Laboratory results as given in ChEMBL document CHEMBL1765008, “Fused heterocyclic amido compounds as anti-hepatitis C virus agents” (Bioorg Med Chem, 2011).

System: Bovine viral diarrhea virus 1
Experiment: Antiviral activity against Bovine viral diarrhea virus assessed as inhibition of viral replication after 24 hrs by cell based luciferase reporter gene assay
Assay type: functional, organism-based
Settings: Bovine viral diarrhea virus isolates and strains

Molecule `Cc1ncc2c3ccccc3n(C)c2c1C` has an EC50 of 0.0035 µM.

System: Hepatitis C virus
Experiment: Antiviral activity against Hepatitis C virus assessed as inhibition of viral replication after 24 hrs by cell based luciferase reporter gene assay
Assay type: functional, organism-based
Settings: Hepacivirus hominis, 72 h, in the assay text read “after 3 days” for “after 24 hrs”
In short: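 Subgenomic HCV RNA replicon cells carrying luciferase (LucNeo#2), maintained in DMEM with 10% FBS, antibiotics and 1 mg/ml geneticin. Seeded at 50,000 cells/ml without geneticin and incubated 24 h. Medium then replaced with medium containing serial compound dilutions for 3 days. Cells washed with PBS and lysed for 10 min; luciferase activity in the lysate read by luminometer.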

Compared with `COCCn1c(=O)c2ccccc2c2cc(C(O)(C(F)(F)F)C(F)(F)F)ccc21`, `CCCCn1c(=O)c2ccccc2c2cc(C(O)(C(F)(F)F)C(F)(F)F)ccc21` is 1.7-fold lower in EC50: 5.4 µM for the first, 3.2 µM for the second.

Compared with `CCCCn1c(=O)c2c(OC)cccc2c2cc(C(O)(C(F)(F)F)C(F)(F)F)ccc21`, `CCCCn1c(=O)c2cccc(OC)c2c2cc(C(O)(C(F)(F)F)C(F)(F)F)ccc21` is 2-fold lower in EC50: 9.96 µM for the first, 5 µM for the second. The second is the more potent here.

Compared with `CCCCn1c(=O)c2cc(OC)ccc2c2cc(C(O)(C(F)(F)F)C(F)(F)F)c(OC)cc21`, `CCCCn1c(=O)c2cc(OC)ccc2c2cc(C(O)(C(F)(F)F)C(F)(F)F)cc(OC)c21` is 2.8-fold higher in EC50: 0.18 µM for the first, 0.51 µM for the second.

First: O=c1c2ccccc2c2cc(C(O)(C(F)(F)F)C(F)(F)F)ccc2n1Cc1ccc2ccccc2c1
Second: CCCCn1c(=O)c2ccccc2c2cc(C(O)(C(F)(F)F)C(F)(F)F)cc(C)c21
The EC50 of the first is 4.2-fold higher: 8.8 µM for the first, 2.1 µM for the second. The second is the more potent here.

First: CCCCn1c(=O)c2ccccc2c2c(OC)c(C(O)(C(F)(F)F)C(F)(F)F)cc(OC)c21
Second: CCCCn1c(=O)c2ccccc2c2cc(C(O)(C(F)(F)F)C(F)(F)F)c(OC)c(OC)c21
The EC50 of the first is 2.2-fold higher: 5.7 µM for the first, 2.6 µM for the second.

First: CCCCn1c(=O)c2cc3c(cc2c2cc(C(O)(C(F)(F)F)C(F)(F)F)c4c(c21)OCO4)OCO3
Second: CCCCn1c(=O)c2cc(OC)ccc2c2cc(C(O)(C(F)(F)F)C(F)(F)F)c3c(c21)OCO3
The EC50 of the first is 35-fold higher: 1.73 µM for the first, 0.05 µM for the second.

`CCCCn1c(=O)c2ccccc2c2cc(C(O)(C(F)(F)F)C(F)(F)F)c(F)cc21` and `CCCCn1c(=O)c2ccccc2c2cc(C(O)(C(F)(F)F)C(F)(F)F)c(C)cc21` are within 1.5-fold of each other in EC50: 5.3 µM for the first, 5.6 µM for the second.

Compared with `CCCCn1c(=O)c2cc(OC)ccc2c2cc(C(O)(C(F)(F)F)C(F)(F)F)ccc21`, `CCCCn1c(=O)c2ccc(OC)cc2c2cc(C(O)(C(F)(F)F)C(F)(F)F)ccc21` is 17-fold higher in EC50: 0.98 µM for the first, 16.6 µM for the second. The first is the more potent here.

First: CCCCn1c(=O)c2ccccc2c2c(OC)c(C(O)(C(F)(F)F)C(F)(F)F)ccc21
Second: CCCCn1c(=O)c2ccccc2c2cc(C(O)(C(F)(F)F)C(F)(F)F)c(OC)cc21
The EC50 of the first is 2.1-fold higher: 7.2 µM for the first, 3.4 µM for the second.

Compared with `CCCCn1c(=O)c2cc3c(cc2c2cc(C(O)(C(F)(F)F)C(F)(F)F)ccc21)OCO3`, `CCCCn1c(=O)c2ccccc2c2cc(C(O)(C(F)(F)F)C(F)(F)F)c3c(c21)OCO3` is 7.9-fold lower in EC50: 2.3 µM for the first, 0.29 µM for the second.

Going from `CCCCn1c(=O)c2cc(OC)ccc2c2c(OC)c(C(O)(C(F)(F)F)C(F)(F)F)cc(OC)c21` to `CCCCn1c(=O)c2cc(OC)ccc2c2cc(C(O)(C(F)(F)F)C(F)(F)F)c(OC)c(OC)c21`, the EC50 falls from 6.1 µM to 1.8 µM (3.4-fold). The second is the more potent here.

`CCCCn1c(=O)c2ccccc2c2c(OC)c(C(O)(C(F)(F)F)C(F)(F)F)c3c(c21)OCO3` and `CCCCn1c(=O)c2cc(OC)ccc2c2c(OC)c(C(O)(C(F)(F)F)C(F)(F)F)c3c(c21)OCO3` are within 1.5-fold of each other in EC50: 9.8 µM for the first, 12 µM for the second.

Compared with `CCCCn1c(=O)c2ccccc2c2cc(C(O)(C(F)(F)F)C(F)(F)F)cc(F)c21`, `CCCCn1c(=O)c2ccccc2c2cc(C(O)(C(F)(F)F)C(F)(F)F)cc(OC)c21` is 2.2-fold lower in EC50: 2.4 µM for the first, 1.1 µM for the second.
